The text below walks through data of the array DNA melting data of Ke et al. (doi:10.1101/2024.01.08.574731).

Data set [1] in a line: melting temperature; fluorescence melt of hairpins on a sequencing array, two-state fit, raised by 9.35 °C to match UV melts. To be noted: sodium 0.088 M. Put shortly:
(§1)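 Cy3 signals were normalised both to pre-quench Cy3 and to control constructs. They came from library hairpins carrying annealed Cy3 and quencher oligos on a sequenced MiSeq flow cell, imaged in 50 mM Na-HEPES pH 8.0, 25 mM NaCl, in 2.5 °C steps up to 60 °C. Bootstrapped two-state fits gave melting temperature and folding enthalpy, and four replicates were combined by inverse variance. Fitted temperatures were then raised by 9.35 °C to match UV melts.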

Data set [2] in a line: folding enthalpy; higher = less favourable; fluorescence melt of hairpins on a sequencing array, two-state fit. To be noted: sodium 0.088 M. In a few lines:
as §1

As for GGTGCTGGAAACGGTACC (((.(.(....).).))), in data set [1], the Tm was found to be 41.2 °C. The folding enthalpy in data set [2] is -35.8 kcal/mol.

Consider GCGGTGGACCGC ((((....)))), for which, in data set [1], the Tm stood at 59.6 °C. For the same sequence, the folding enthalpy in data set [2] is -26.6 kcal/mol.

In the case of GAGTTCGGAAACGAGTTC ((..(((....)))..)), in data set [1], the Tm came to 30.7 °C. Further, the folding enthalpy in data set [2] was -9.81 kcal/mol.

For GCCTACGAAAGTAAGGGC ((((((....)))..))), the Tm in data set [1] came to 46.8 °C. Besides, the folding enthalpy in data set [2] is -23.9 kcal/mol.

For GAACACGAAAGTGTCTTC ((((((....)))..))), the Tm in data set [1] worked out at 52.8 °C. In addition, in data set [2], the folding enthalpy was -24.3 kcal/mol.

Regarding GAAACCGAAAGGTTCTTC ((((((....)))..))), in data set [1], the Tm was found to be 54.4 °C. For the same sequence, in data set [2], the folding enthalpy was -22.5 kcal/mol.

As for GTAGCGCGAAAGCGGTAC (((.(((....))).))), the Tm in data set [1] amounted to 68.8 °C. The folding enthalpy in data set [2] is -25.3 kcal/mol.

In the case of GATCTCCGTTGAGATC ((((((....)))))), the Tm in data set [1] amounted to 52.6 °C. For the same sequence, in data set [2], the folding enthalpy is -35.6 kcal/mol.

On to GGCACCGGAAACGGCACC ((..(((....)))..)), for which the Tm in data set [1] was 30.9 °C. Also, the folding enthalpy in data set [2] was -15.8 kcal/mol.

For CGTCCGGAAACGGAGACG ((((((....)))..))), in data set [1], the Tm came out at 45.3 °C. Further, the folding enthalpy in data set [2] was -21.4 kcal/mol.

With GATCGGACGGCCGATC ((((((....)))))), in data set [1], the Tm amounted to 59.3 °C. Further, the folding enthalpy in data set [2] was -45.5 kcal/mol.

With CGGGGGAAACCCCG (((((....))))), in data set [1], the Tm is 68.5 °C. Also, the folding enthalpy in data set [2] is -21.8 kcal/mol.

On to GTATACGAAAGTACTTAC ((((((....)))..))), for which the Tm in data set [1] came out at 31.5 °C. In addition, in data set [2], the folding enthalpy is -13.5 kcal/mol.

On to GAGAGAGGAAACTCTCTC (((((((....))))))), for which, in data set [1], the Tm amounted to 57.9 °C. Moreover, the folding enthalpy in data set [2] is -35.4 kcal/mol.

As for GCTTCGCCGAAAGGCAGC (((..(((....)))))), the Tm in data set [1] turned out to be 40.9 °C. Besides, the folding enthalpy in data set [2] was -10.4 kcal/mol.

Regarding GCCTACGAAAGTAGCGGC ((((((....)))..))), in data set [1], the Tm is 49.6 °C. In addition, the folding enthalpy in data set [2] is -19.5 kcal/mol.

For GCGCTTGGAAACAAACGC (((.(((....))).))), the Tm in data set [1] amounted to 48 °C. In addition, the folding enthalpy in data set [2] was -34.1 kcal/mol.

In the case of GATCGGGTTACCGATC ((((((....)))))), the Tm in data set [1] came to 67.3 °C. Moreover, in data set [2], the folding enthalpy was -35.8 kcal/mol.

As to CGACCGGAAACGGGTTCG ((((((....)))..))), the Tm in data set [1] stood at 38.9 °C. The folding enthalpy in data set [2] is -21.4 kcal/mol.

Regarding CGTTGCGGAAACGCCACG (((.(((....))).))), the Tm in data set [1] amounted to 49.5 °C. The folding enthalpy in data set [2] was -29.8 kcal/mol.

In the case of GCAGTGCGAAAGCAGTGC (((.(((....))).))), the Tm in data set [1] came to 66.4 °C. Moreover, the folding enthalpy in data set [2] was -37.9 kcal/mol.

Consider CGCCCGGAAACGGAGCG ((((((....))).))), for which the Tm in data set [1] amounted to 58.3 °C. The folding enthalpy in data set [2] is -31.8 kcal/mol.

GGCAGCCCGAAAGGGGCC (((..(((....)))))): the Tm in data set [1] came to 50.7 °C. Besides, the folding enthalpy in data set [2] is -13.3 kcal/mol.

As for GTCGGGAAACCGAC (((((....))))), the Tm in data set [1] was 66 °C. The folding enthalpy in data set [2] is -24.2 kcal/mol.

For the sequence GGGTTGCGAAAGCACCC (((.(((....)))))), in data set [1], the Tm turned out to be 62.9 °C. Moreover, in data set [2], the folding enthalpy is -23.7 kcal/mol.

Regarding GGAGGTCGAAAGACGTCC (((.(((....))).))), the Tm in data set [1] was 57.8 °C. Also, the folding enthalpy in data set [2] is -37.7 kcal/mol.

For the sequence CGGTGCGGAAACGCCCCG (((.(((....))).))), the Tm in data set [1] was 53.9 °C. In addition, in data set [2], the folding enthalpy was -28.6 kcal/mol.

In the case of GACCTTGGAAACAAGGCC (.(((((....))))).), the Tm in data set [1] came to 45.2 °C. Moreover, the folding enthalpy in data set [2] is -17.2 kcal/mol.

Turning to GCTGTCTCGAAAGAGAGC (((..(((....)))))), in data set [1], the Tm was determined as 38.3 °C. In addition, the folding enthalpy in data set [2] was -15.5 kcal/mol.

For the sequence GTGCTCGAAAGAGTCCAC ((((((....)))..))), in data set [1], the Tm was determined as 31.8 °C. Moreover, the folding enthalpy in data set [2] is -13.1 kcal/mol.
